# Source: publication PMC4479701 (mBio, 2015)
# Values joined by “and” are separate entries in the source; they are usually repeats but may differ in a detail not shown here. Identical values can stand only once. Like-named read-outs stand apart in the source and are kept apart here.
# Experiments:
# [1] = In vivo toxicity, blood work; design: species or system mouse (CBA/J)
# Method in brief: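 Female CBA/J mice, 4 weeks old: five received 1.2 mg/kg/day test compound for 60 days, and three controls received a daily solvent injection. On day 60, blood was collected into one K2EDTA tube and one plain tube allowed to clot.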
# [2] = system: Candida spp.; assay: In vitro susceptibility; format: cell-based; details: most Candida spp. examined
# Method in brief: (§1)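 Inoculum prepared per CLSI M27-A3. Plates incubated at 37°C with 5% CO2 for 24 to 96 h. MIC was the lowest concentration inhibiting 50% of growth versus the drug-free control. Minimum fungicidal concentration was also measured: serial dilutions from wells were plated on YPD agar, and MFC was the lowest concentration yielding three or fewer colonies (99% of inoculum killed).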
# [3] = system: C. albicans; assay: Yeast-to-hypha differentiation; format: cell-based; details: 4 µg/ml
# Method in brief: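 C. albicans yeast and hyphal forms were counted after exposure to test compound and compared with drug-free controls. Twenty random fields, about 120 cells, were scored.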
# [4] = system: S. cerevisiae deletion mutants; format: cell-based, Saccharomyces cerevisiae
# [5] = system: Cryptococcus gattii; assay: In vitro susceptibility testing; format: cell-based
# Method in brief: as §1
# [6] = system: Cryptococcus neoformans; assay: In vitro susceptibility testing; format: cell-based
# [7] = system: Candida krusei; assay: In vitro susceptibility testing; format: cell-based
# Method in brief: as §1
# [8] = system: Pneumocystis murina; assay: In vitro testing against Pneumocystis, inhibition of ATP; format: cell-based; details: read-out: IC50 (percentage inhibition of ATP)
# [9] = system: C. neoformans cells; assay: In vitro passages, development of resistance; format: cell-based; details: 15 days of in vitro passages (120 generations), 10^6 cells/ml; data not shown
# [10] = system: Paecilomyces variotii; assay: In vitro susceptibility testing; format: cell-based; details: QC FTL strains
# Method in brief: as §1
# [11] = system: C. albicans SC 5314; assay: Mouse model of invasive candidiasis; format: in vivo, mouse (CBA/J); details: after 21 days of infection; 1.2 mg/kg/day i.p.; 8 mice per group
# Method in brief: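 Female CBA/J mice, 8 weeks old (8 per group), were infected i.v. with 100 µl containing 10^5 C. albicans SC-5314. Test compound was given i.p. at 1.2 mg/kg/day in 100 µl PBS with 0.4% DMSO immediately after inoculation; untreated mice received vehicle. Survival was monitored. Organs of survivors were homogenized in 10 ml PBS, diluted tenfold, and plated on YPD at 30°C for 72 h for CFU.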
# [12] = system: GlcCer synthesis in C. neoformans; assay: In vivo labeling with [3H]palmitate, TLC of GlcCer; format: cell-based; details: [3H]palmitate labeling
# [13] = system: various Cryptococcus species; assay: MIC; format: cell-based
# Method in brief: as §1
# [14] = system: Rhizopus oryzae; assay: In vitro susceptibility testing; format: cell-based; details: FTL strains (3)
# Method in brief: as §1
# [15] = system: C. neoformans; assay: Mouse model of cryptococcosis, intravenous infection; format: in vivo, mouse (CBA/J); details: 1.2 mg/kg/day i.p.; 8 mice per group; vehicle 7.0 ± 1.1
# [16] = system: intracellular C. neoformans; assay: Intracellular effect in J774.16 macrophages; format: cell-based; details: 0.25, 1 or 4 µg/ml; dose dependent, 12 and 24 h
# Method in brief: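 J774.16 macrophages were co-incubated 1:1 with C. neoformans for 2 h, with complement and anti-capsular MAb 18B7 as opsonins. Wells were washed to remove extracellular yeast, then fresh DMEM with varying test compound concentrations was added, at 37°C, 5% CO2. Macrophages were lysed and plated for intracellular CFU.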
# [17] = system: sphingolipids of C. neoformans; assay: Sphingolipid profiling by TLC and LC-MS; format: cell-based
# [18] = system: Pneumocystis jirovecii; assay: In vitro testing against Pneumocystis, inhibition of ATP; format: cell-based; details: read-out: IC50 (percentage inhibition of ATP)
# [19] = Pharmacokinetics of BHBM in mice; format: in vivo, mouse (C3H/HeN); details: for half-life: C3H/HeN, mouse, plasma, ip, IS/IN mice
# Method in brief: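 Test compound was dissolved at 10 mg/ml (stock) in cremophor-ethanol 1:1 and diluted in PBS to 200 or 400 µg/ml. C3H/HeN mice (n = 3), either healthy or immunocompromised and P. murina-infected, received 0.8 or 1.6 mg/kg i.v. (tail vein) or i.p. in 100 µl. Blood was taken into K2EDTA predose and at 0.5, 1, 2, 4, 8, 12 and 24 h, and plasma stored at −80°C. t1/2 = 0.693/λz.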
# [20] = system: C. neoformans; assay: Synergism assay; format: cell-based
# [21] = system: C. neoformans; assay: Mouse model of cryptococcosis, intranasal infection; format: in vivo, mouse (CBA/J); details: 1.2 mg/kg/day i.p.
# Method in brief: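 Mice (10 per group) were infected by nasal inoculation of 20 µl containing 5 × 10^5 C. neoformans. Test compound was given i.p. at 1.2 mg/kg/day in 100 µl PBS with 0.4% DMSO, starting 2 h after inoculation. Survival followed up to 60 days. Organs of survivors were homogenized in 10 ml PBS, diluted serially 1:10, plated on YPD, and incubated at 30°C for 72 h for CFU.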
# [22] = In vitro toxicity; format: cell-based, murine; details: mouse, J774.16 macrophage cells
# Method in brief: (§2)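 J774.16 murine macrophages were kept in DMEM with 10% FBS and 1% pen-strep, and used until passage eight. At passage 7, 10^5 cells/well were allowed to adhere for 14 h. Test compound was then added at 0.1 to 100 µg/ml, with drug-free wells as controls. Incubation at 37°C, 5% CO2.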
# [23] = system: J774 cells; assay: In vitro toxicity; format: cell-based, murine
# Method in brief: as §2
# [24] = TLC, confirmed by mass spectrometry
smiles,measurement,setting,value
"Cc1ccccc1C(=O)NN=Cc1ccc(O)c(Br)c1 [BHBM, N′-(3-bromo-4-hydroxybenzylidene)-2-methylbenzohydrazide]",all other blood parameters for liver and kidney function,[1]; after 60 days of treatment,normal
same,liver aspartate aminotransferase (AST),"[1]; after 60 days of treatment, 1.2 mg/kg/day, untreated 50 ± 9",125 ± 75 U/liter
same,tolerability in animals,"[1]; mouse, in vivo",well tolerated
same,in vitro susceptibility,[2],resistant
same,yeast-to-hypha differentiation,[3],significantly reduced
same,resistance of Δsla2 mutant,[4],not resistant
same,"growth of Δapl5, Δcos111, Δmkk1, Δste2 mutants compared with parent strain","[4]; BHBM in the range of 11 to 92 µg/ml, 24 h, 30°C",increased resistance
same,MIC range,[5]; FTL strains (10),0.5−2 µg/ml
same,MIC range,[5]; MDPL strains (3),0.5−1 µg/ml
same,MIC range,[6],0.5−2 µg/ml and 1−2 µg/ml
same,MIC range,[6]; FTL strains (13),0.25−8 µg/ml
same,MIC range,[7]; ATCC 6258 (MDPL strain),16 µg/mL
same,MIC range,[7]; MDPL strain (1),32 µg/mL
same,MIC range,[7]; QC FTL strains,8 µg/mL
same,IC50,[8]; 24 h,1.02 µg/mL
same,IC50,[8]; 48 h,< 0.01 µg/mL
same,IC50,[8]; 72 h,< 0.01 µg/mL
same,IC50,[8]; 96 h,2.02 µg/mL
same,development of resistance,[9],did not develop resistance
same,MIC range,[10],>16 µg/mL
same,mice still alive,[11],62.5%
same,synthesis of GlcCer,[12],significantly inhibited
same,MIC,[13],0.25 to 8 µg/mL
same,MIC range,[14],2 µg/mL
same,"survival, days postinfection",[15],11.1 ± 3.7 days
same,intracellular replication of C. neoformans inside macrophages (CFU),[16],significantly decreased
same,levels of C18 hydroxyceramide and its desaturated and methylated forms,"[17]; LC-MS, D0 data not shown",decreased
same,GlcCer levels,[17]; [24],decrease
same,"dihydroceramide, sphingosine, and sphingosine-1-phosphate",[17]; [24],increased
same,IC50,[18]; 24 h,0.912 µg/mL
same,IC50,[18]; 48 h,0.159 µg/mL
same,IC50,[18]; 72 h,0.074 µg/mL
same,IC50,[18]; 96 h,0.072 µg/mL
same,half-life,"[19]; 0.8 mg/kg, T1/2, IP 0.8 mg/kg (low dose)",47.4 min
same,half-life,"[19]; 1.6 mg/kg, T1/2, IP 1.6 mg/kg (high dose)",50.4 min
same,distribution to brain tissue,"[19]; upon administration, data not shown",readily found in brain tissue
same,interaction category,[20]; combined with caspofungin,"additive (additive effect, FIC = 1)"
same,interaction category,[20]; combined with fluconazole,highly synergistic
same,interaction category,[20]; combined with tunicamycin,"synergistic (synergistic effect, FIC < 1)"
same,brain tissue burden (CFU),[21],eradication of fungal cells
same,lung tissue burden (CFU),[21],decrease of fungal load
same,mice surviving C. neoformans infection,"[21]; up to 60 days, 10 mice per group",90%
same,EC50 at 48 h,[22],50 µg/mL
same,EC50/MIC80 selectivity index,[23]; J774 EC50 versus MIC,50
same,selectivity index (EC50/MIC ratio),[23]; macrophage cell line,> 50
